For one assay, the target named is T1, GLUT1 (Homo sapiens, UniProt P11166).
T1 sequence (P11166 1-492): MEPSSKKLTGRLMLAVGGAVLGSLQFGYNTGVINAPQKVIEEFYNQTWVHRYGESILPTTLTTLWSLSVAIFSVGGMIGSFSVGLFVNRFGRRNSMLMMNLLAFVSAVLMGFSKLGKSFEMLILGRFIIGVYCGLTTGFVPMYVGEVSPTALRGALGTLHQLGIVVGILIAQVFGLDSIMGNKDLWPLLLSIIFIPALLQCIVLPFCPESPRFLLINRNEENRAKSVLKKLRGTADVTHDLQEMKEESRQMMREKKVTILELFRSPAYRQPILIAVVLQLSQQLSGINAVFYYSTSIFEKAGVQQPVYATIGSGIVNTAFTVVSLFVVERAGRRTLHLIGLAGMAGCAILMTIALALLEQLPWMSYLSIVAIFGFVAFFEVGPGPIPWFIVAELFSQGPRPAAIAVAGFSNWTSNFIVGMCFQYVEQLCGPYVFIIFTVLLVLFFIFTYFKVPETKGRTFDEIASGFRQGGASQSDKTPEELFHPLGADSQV
In words: GLUT transport inhibition assay in hxt0 yeast cells. Type of assay: cell-based. In outline:
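hxt0 yeast (VW4000fgy1) expressing human GLUT1 was grown at 30 °C in SC-uracil, first on 2% maltose, then on 2% glucose. Cells were PBS-washed (pH 7.4) to OD600 ~10. Test compound was varied from 0.1 to 100 μM. Uptake of 5 mM 14C-glucose ran 10 min and was stopped with ice-cold quench buffer (pH 5.5). Cells were filtered and counted by scintillation.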

The target in a further assay is T2, GLUT4 (Homo sapiens, UniProt P14672).
T2 sequence (P14672 1-509): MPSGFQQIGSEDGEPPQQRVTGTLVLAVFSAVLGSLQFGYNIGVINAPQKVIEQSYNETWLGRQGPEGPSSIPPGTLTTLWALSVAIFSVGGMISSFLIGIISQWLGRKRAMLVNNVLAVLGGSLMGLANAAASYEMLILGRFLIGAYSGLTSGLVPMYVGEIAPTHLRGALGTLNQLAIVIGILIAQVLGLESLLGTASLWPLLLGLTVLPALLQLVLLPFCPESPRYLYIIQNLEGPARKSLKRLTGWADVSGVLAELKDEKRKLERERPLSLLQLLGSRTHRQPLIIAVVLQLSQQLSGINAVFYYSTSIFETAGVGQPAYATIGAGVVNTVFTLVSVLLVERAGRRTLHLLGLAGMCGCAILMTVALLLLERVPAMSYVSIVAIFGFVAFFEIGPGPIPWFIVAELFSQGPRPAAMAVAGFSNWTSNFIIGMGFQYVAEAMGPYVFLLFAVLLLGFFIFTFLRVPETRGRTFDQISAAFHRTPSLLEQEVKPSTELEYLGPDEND
Briefly: GLUT transport inhibition assay in hxt0 yeast cells. The class given is cell-based. The conditions noted are these: 50 μM compound, 5 mM C14-glucose. The method in brief:
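Human GLUT4 was expressed in VW4000fgy1erg4 yeast (1% maltose, then 0.2% glucose, SC-uracil). GLUT5 was expressed in VW4000 (YEP with 2% maltose and G418, then 2% fructose). PBS-washed cells were exposed to 50 μM test compound. Uptake of 14C-glucose (5 mM, GLUT4) or 14C-fructose (10 mM, GLUT5) ran 10 min, followed by quench, filtration and scintillation counting. Activity was relative to 1% DMSO and to saturating phloretin (GLUT4) or MSNBA (GLUT5). Triplicates.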

On GLUT1, `O=C(CN1C(=O)SC(=Cc2ccccn2)C1=O)Nc1nc2ccccc2s1` [Compound P19, N-(benzo[d]thiazol-2-yl)-2-(2,4-dioxo-5-(pyridin-2-ylmethylene)thiazolidin-3-yl)acetamide] gave an IC50 of 28.2 µM. For the same compound, the “relative transport activity of GLUT4” value at GLUT4 is listed as “ineffective”.

The term IC50 denotes the point on the concentration scale where inhibition reaches its midpoint. A higher IC50 goes with a need for much substance.

Values taken from article PMC7302971 (Bioorganic chemistry, 2020).
